Data set [1] deals with beta-catenin-B-cell lymphoma 9 protein complex (Homo sapiens) (UniProt P35222+O00512). Description: Inhibition of protein interaction between full-length beta-catenin (unknown origin) / full-length BCL9 (unknown origin) in human HCT-116 cell lysates incubated for 4 hrs by co-immunoprecipitation assay. It is filed as subcellular. The method, boiled down: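 HCT116 cells were lysed in 50 mM Tris pH 7.4, 150 mM NaCl, 1% NP-40, 2 mM EDTA and protease inhibitors. Lysates were incubated with a range of inhibitor concentrations for 4 h at 4 °C and precleared on protein A/G agarose. β-Catenin was immunoprecipitated overnight at 4 °C and captured on A/G beads for 3 h. Beads were washed five times and run on 8% SDS-PAGE. Blots were probed for BCL9 and E-cadherin.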

The next data set relates to SW480. Description: Effect on E-cadherin-bound beta-catenin levels in human SW480 cells at 25 to 100 uM incubated for 24 hrs by Western blot analysis. The data set is classed as functional, cell-based. Conditions: dose 25-100 µM. The method, boiled down: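 SW480 cells at 1 × 10^6 cells/mL were treated with a range of inhibitor concentrations for 24 h. Cells were lysed in Tris/NaCl/NP-40/deoxycholate/SDS buffer with protease inhibitors. Lysates were run on 8% SDS-PAGE and blotted to nitrocellulose. Blots were probed overnight at 4 °C for total β-catenin (mostly the E-cadherin-bound pool), active β-catenin (dephosphorylated S37/T41), cyclin D1, c-myc and β-tubulin. Detection used infrared secondary antibodies. Duplicate.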
In general terms: A western blot detects proteins with antibodies after separation by electrophoresis.

Data set [2] can be described thus: Drug level in human HCT-116 cells assessed as per million cells at 50 uM incubated for 6 hrs at 37 degC in presence of DMEM media with 10% FBS. It is filed as ADME, cell-based. Conditions: hct-116, 6 h. The method, boiled down:
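Cells were incubated with 50 μM compound for 6 h in 5 mL DMEM with 10% FBS, at 37 °C or at 4 °C. Cell-bound compound was quantified by a previously described method and expressed as nmol per million cells. The 4 °C incubation was used to estimate binding to the cell membrane through nonspecific association.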

Data set [3] addresses T1, beta-catenin-B-cell lymphoma 9 protein complex (Homo sapiens, UniProt P35222).
T1 sequence (P35222 whole entry): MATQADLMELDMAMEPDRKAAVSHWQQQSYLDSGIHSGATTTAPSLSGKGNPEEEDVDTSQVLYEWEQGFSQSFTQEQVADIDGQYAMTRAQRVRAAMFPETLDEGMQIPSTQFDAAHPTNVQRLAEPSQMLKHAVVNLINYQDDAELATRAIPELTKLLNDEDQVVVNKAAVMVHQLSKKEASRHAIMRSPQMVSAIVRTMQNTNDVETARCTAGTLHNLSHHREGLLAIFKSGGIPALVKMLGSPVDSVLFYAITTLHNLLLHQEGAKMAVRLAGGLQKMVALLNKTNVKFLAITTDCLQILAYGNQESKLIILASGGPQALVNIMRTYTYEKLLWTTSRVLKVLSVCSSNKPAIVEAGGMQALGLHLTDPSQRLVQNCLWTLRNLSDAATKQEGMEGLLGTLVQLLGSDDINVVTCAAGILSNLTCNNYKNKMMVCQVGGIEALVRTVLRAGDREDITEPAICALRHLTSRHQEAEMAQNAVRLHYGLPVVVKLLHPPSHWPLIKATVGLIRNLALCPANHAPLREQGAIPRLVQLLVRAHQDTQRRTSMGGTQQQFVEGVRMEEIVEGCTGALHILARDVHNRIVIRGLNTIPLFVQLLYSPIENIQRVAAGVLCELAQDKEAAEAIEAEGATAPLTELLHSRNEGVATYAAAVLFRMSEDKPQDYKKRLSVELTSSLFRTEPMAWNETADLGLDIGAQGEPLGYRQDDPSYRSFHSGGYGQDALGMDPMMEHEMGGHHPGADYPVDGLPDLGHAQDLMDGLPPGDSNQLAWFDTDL
T1 sequence (O00512 whole entry): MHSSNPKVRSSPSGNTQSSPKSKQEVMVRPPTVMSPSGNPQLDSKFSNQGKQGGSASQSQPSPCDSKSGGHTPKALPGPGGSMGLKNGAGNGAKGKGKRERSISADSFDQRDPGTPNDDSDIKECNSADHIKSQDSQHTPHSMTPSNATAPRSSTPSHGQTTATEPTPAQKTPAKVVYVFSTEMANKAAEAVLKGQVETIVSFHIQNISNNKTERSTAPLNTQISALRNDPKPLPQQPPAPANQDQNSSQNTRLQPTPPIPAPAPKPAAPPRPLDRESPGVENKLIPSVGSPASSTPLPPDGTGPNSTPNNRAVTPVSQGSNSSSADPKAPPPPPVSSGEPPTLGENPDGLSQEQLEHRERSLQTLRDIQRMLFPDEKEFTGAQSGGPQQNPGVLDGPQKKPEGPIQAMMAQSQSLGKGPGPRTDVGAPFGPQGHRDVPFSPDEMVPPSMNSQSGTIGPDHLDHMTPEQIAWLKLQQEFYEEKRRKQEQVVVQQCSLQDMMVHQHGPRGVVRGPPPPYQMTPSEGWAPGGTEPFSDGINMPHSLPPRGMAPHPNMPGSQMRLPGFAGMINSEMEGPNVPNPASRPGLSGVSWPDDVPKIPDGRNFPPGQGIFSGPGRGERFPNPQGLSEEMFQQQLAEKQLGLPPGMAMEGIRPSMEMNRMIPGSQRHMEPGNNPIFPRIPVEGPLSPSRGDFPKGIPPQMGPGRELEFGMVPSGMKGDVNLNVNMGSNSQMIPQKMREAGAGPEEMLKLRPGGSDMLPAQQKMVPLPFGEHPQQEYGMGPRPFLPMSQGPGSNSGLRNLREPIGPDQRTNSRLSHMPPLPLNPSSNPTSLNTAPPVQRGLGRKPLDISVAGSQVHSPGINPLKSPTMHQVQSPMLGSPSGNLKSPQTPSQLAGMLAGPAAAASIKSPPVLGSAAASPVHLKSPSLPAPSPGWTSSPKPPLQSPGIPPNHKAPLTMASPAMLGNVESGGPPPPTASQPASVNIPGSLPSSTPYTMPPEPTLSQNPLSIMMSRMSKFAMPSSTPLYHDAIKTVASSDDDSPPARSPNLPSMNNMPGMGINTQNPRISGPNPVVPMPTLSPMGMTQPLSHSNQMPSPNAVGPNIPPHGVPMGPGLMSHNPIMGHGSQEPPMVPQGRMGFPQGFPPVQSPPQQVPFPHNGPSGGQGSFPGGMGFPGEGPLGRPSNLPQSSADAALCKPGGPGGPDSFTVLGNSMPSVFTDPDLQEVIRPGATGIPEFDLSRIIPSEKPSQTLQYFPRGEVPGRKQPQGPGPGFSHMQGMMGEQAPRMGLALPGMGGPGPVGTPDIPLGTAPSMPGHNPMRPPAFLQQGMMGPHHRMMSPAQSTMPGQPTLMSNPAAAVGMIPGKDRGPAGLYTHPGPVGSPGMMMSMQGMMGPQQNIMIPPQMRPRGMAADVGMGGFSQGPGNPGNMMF
Nature of the data set: Inhibition of protein interaction between beta-catenin (unknown origin)/BCL9 (unknown origin) by Alpha-screen competitive inhibition assay. The data set is classed as protein-complex assay. The method, boiled down:
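Purified His6-tagged full-length β-catenin (40 nM) preincubated with biotinylated BCL9 (5 nM) for 30 min at 4 °C. Inhibitor dilutions then added, 1 h at 4 °C, followed by donor and acceptor beads (10 μg/mL final) for 1 h at 4 °C. IC50 obtained by nonlinear least-squares fit and converted to Ki by the Nikolovska-Coleska method. Triplicate, mean ± SD.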

Molecules are shown by their SMILES. The source made the active and inactive calls. The calls are words filed in the database; no cut-off is given here.

By Ki is commonly meant the dissociation constant of the complex between target and ligand, obtained from inhibition or displacement. A higher Ki goes with lower affinity.

With `Cl.Cl.O=C(Nc1ccc(O[C@@H]2CCNC2)c(-c2cccc(-c3nn[nH]n3)c2)c1)c1ccc(O[C@H]2CCNC2)c(-c2ccc(F)c(F)c2)c1`, in data set [1], the inhibition entry was “Dose-dependent effect”. In the data set with SW480, the result was inactive. In addition, the Drug uptake in data set [2] worked out at 6.6 nmol.
For the compound `Cl.Cl.O=C(Nc1ccc(O[C@H]2CCNC2)c(-c2ccc(F)cc2)c1)c1ccc(O[C@H]2CCNC2)c(-c2ccc(F)c(F)c2)c1`, in data set [3], affinity was put at a Ki of 2.1 µM. This lies in the single-digit micromolar range.

The values above are taken from ChEMBL document CHEMBL4680104, “Structure-Based Optimization of Small-Molecule Inhibitors for the β-Catenin/B-Cell Lymphoma 9 Protein-Protein Interaction” (J Med Chem, 2018).
